High-throughput results: PubChem BioAssay, Sanford-Burnham Center for Chemical Genomics
Sampled rows, rich in hits. Any-hit rate of the full collection: about 0.72%.
bIAP act: intestinal alkaline phosphatase (bovine) activation | purified bovine IAP, CDP-star luminescence, 30 min; stronger effect = higher value; fold of DMSO-control signal, blank-subtracted | activation factor at 20 µM | 200,000 compounds, 0.17% hits | AID 1016;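 active = activation factor of 2 or more at 20 µM, a signal rise over negative controls twice the positive control's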
mIAP act: mouse IAP activation; muIAP, CDP-Star luminescence, 30 min; stronger effect = higher value; 1 = vehicle-only enzyme signal, 0 = enzyme-free wells; activation factor at 10 µM; 330,000 compounds, 0.24% hits; AID 2805;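 active = activation factor of at least 2 at 20 µM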
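also added = chemiluminescent substrate CDP-Star | test system = mouse IAP enzyme | signal = chemiluminescence readout | compound = DMSO-dissolved test compounds | incubation = 30 min at room temperature | benchmarks = DMSO wells, no-enzyme wells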
bIAP inh: blocks bovine intestinal alkaline phosphatase activity; 190,000 tested, under 10 active; inhibition, % at 20 µM; purified bovine IAP, CDP-star luminescence, 30 min; AID 1019;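 active = over 50% inhibition of intestinal alkaline phosphatase at 20 µM in the single-dose screen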
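Assay system: bovine IAP enzyme; medium: DEA buffer 100 mM, pH 9.8, with MgCl2 1.0 mM, ZnCl2 0.02 mM; doses: 20 µM single dose; incubation: enzyme reaction for 30 min at room temperature; detection: CDP-star luminescence signal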
hIAP inh: blocks human intestinal alkaline phosphatase | purified IAP, CDP-Star luminescence, 30 min | inhibition, % at 10 µM | 330,000 compounds, 0.12% hits | AID 2544;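 active = inhibition reaching a set limit with compound at 10 µM in the primary screen, cut at about 35% in these data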
Target sequence (P09923 whole entry, looked up): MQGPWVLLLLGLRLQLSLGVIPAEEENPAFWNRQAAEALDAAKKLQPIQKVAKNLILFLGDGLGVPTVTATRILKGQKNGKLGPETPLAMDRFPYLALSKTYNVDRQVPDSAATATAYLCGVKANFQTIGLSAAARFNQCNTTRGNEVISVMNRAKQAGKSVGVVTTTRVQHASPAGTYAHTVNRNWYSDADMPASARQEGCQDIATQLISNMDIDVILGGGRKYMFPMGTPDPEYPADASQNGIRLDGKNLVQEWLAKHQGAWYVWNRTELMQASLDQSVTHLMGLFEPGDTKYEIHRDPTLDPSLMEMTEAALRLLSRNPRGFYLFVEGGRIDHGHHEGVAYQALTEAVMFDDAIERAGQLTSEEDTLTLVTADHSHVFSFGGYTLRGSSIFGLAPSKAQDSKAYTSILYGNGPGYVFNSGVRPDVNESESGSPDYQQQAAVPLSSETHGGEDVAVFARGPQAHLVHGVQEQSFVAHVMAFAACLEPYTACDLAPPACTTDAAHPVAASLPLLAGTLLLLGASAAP
mIAP inh: mouse IAP inhibition. purified mouse IAP, CDP-Star luminescence, 30 min. inhibition, % at 10 µM. 330,000 compounds, 0.2% hits. AID 2806;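 active = inhibition of at least 40% at 10 µM in the primary screen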
hIAP act: human IAP activation; activation factor at 10 µM; purified human IAP, CDP-Star luminescence, 30 min; stronger effect = higher value; 1 = vehicle-only enzyme, 0 = enzyme-free background; AID 2524; 330,000 compounds, 0.16% hits; P09923;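 active = activation factor of the enzyme at least 2-fold when tested at 20 µM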
Hits are given with their value; n = inactive; x = no result shown.

SMILES | bIAP act | mIAP act | bIAP inh | hIAP inh | mIAP inh | hIAP act
COc1cccc(NC(=O)Nc2cc(NC(=O)Nc3cccc(OC)c3)c(C)nc2C)c1 | n | 2 | n | n | n | n
Cc1ccccc1CNC(=O)CCn1nc(C)c2c(C)n(-c3ccccc3)nc2c1=O | x | n | x | n | n | n
COc1ccccc1Nc1nc(-c2cccs2)cs1 | n | n | n | n | 43 | n
COC(=O)CSc1nnc(Cc2ccccc2)n1-c1ccc(C)cc1 | n | n | n | n | n | n
Cc1ccc(/C=C/C(=O)NC2=NCCS2)cc1 | n | n | n | 41.2 | n | n
Cc1ccc(NC2=NC3(CCCC3)N=C(N)N2)c(C)c1 | n | n | n | n | n | n
CC(C)(C)c1ccc(OCCNC(=S)Nc2ccccc2)cc1 | n | 2.36 | n | n | n | n
O=C(/C=C/c1c(F)cccc1Cl)N1CCc2ccccc2C1 | x | n | x | n | n | n
Cc1cc(C)nc(/N=C(\N)Nc2ccc(OCc3ccccc3)cc2)n1 | 6.2 | n | n | n | n | 2.1
O=C(NCc1ccncc1)c1cn(-c2ccccc2)nc1-c1cccnc1 | n | n | n | n | n | n
C[C@@H]1O[C@@H](Oc2c(-c3cc(O)c(O)c(O)c3)oc3cc(O)cc(O)c3c2=O)[C@H](O)[C@H](O)[C@H]1O | n | n | n | n | n | n
CCCCN(CCCC)CCNC(=O)c1cn(C)c2ccc(S(=O)(=O)N3CCCC3)cc2c1=O | x | n | x | n | n | n
Cc1ccn2c(Nc3ccccc3C)c(-c3ccccn3)nc2c1 | 2.1 | n | n | n | n | n
COc1cccc(NC(=O)C2CC2(c2cccc(OC)c2)c2cccc(OC)c2)c1 (stereo unspecified) | n | 2.2 | n | n | n | n
O=c1ccc2c(-c3ccccc3)c3ccc(O)cc3oc-2c1 | x | n | x | n | n | n
COc1ccccc1NC(=O)CC(NCc1ccccc1)C(=O)O (stereo unspecified) | 2.3 | n | n | n | n | n
CCCCCN(C(=O)CCC(=O)OCC(=O)c1ccc(CCC)cc1)c1c(N)n(CCCC)c(=O)[nH]c1=O | x | n | x | n | n | n
O=C(Oc1cc(=O)oc2ccccc12)c1cccnc1Cl | 2.4 | n | n | n | n | n
NS(=O)(=O)c1ccc(N2N=C(c3ccccc3)CC2c2ccc(F)cc2)cc1 (stereo unspecified) | n | 2.1 | n | n | n | n
N#Cc1c(NCCN)nc(NCc2ccccc2)c2c1CCN(Cc1ccccc1)C2 | 3 | x | n | x | x | x
CCOc1cc(/C=C2\NC(=S)N(c3c(C)n(C)n(-c4ccccc4)c3=O)C2=O)ccc1O | n | n | n | n | 42 | n
COc1cc(C2c3c(-c4ccccc4O)n[nH]c3C(=O)N2Cc2ccco2)cc(OC)c1OC (stereo unspecified) | x | n | x | n | n | n
COc1cc(OC)c(OC)cc1CNCCNC(=O)c1ccco1 | x | n | x | n | n | n
CCOC(=O)c1c(N)sc(=S)c2c1CCC2 | n | n | n | n | 41 | n
O=C(NCc1ccc2c(c1)OCO2)C1CCN(Cc2cnn(-c3ccccc3)c2-n2cccc2)CC1 | 2.1 | n | n | n | n | n
SMILES | bIAP act | mIAP act | bIAP inh | hIAP inh | mIAP inh | hIAP act
CCc1ccc(C(C)NC(=S)NCc2ccc(F)cc2)cc1 (stereo unspecified) | x | 2.1 | x | n | n | n
Cc1ccc(S(=O)(=O)N(C)C)cc1NC(=S)NC(C)CCCC(C)C (stereo unspecified) | n | 3.9 | n | n | n | n
CC(C)COc1ccc(CNC(=S)NCc2ccccc2)cc1 | n | 3.74 | n | n | n | n
CC(/C=C1\SC(=S)N(CCC(=O)Nc2nc(C)cs2)C1=O)=C\c1ccccc1 | x | n | x | n | n | n
Nc1nc(-c2ccc(Oc3ccccc3)cc2)c(CC(=O)O)s1 | x | n | x | n | n | n
O=C(NC1CCN(Cc2ccc(Cl)cc2)CC1)c1cn(-c2ccccc2)nc1-c1cccnc1 | x | 2.3 | x | n | n | n
CCc1ccc(-c2nc(CN3CCC(C(=O)NCc4ccccc4OC)CC3)c(C)o2)cc1 | 2.6 | n | n | n | n | n
CCCN1C(=O)c2ccc(C(=O)Nc3nccs3)cc2C1=O | n | n | n | n | n | n
